Measurements from different studies.
Protocols differ between the studies behind these lines.
Target: Mitogen-activated protein kinase kinase kinase 9 (MAP3K9, Homo sapiens, UniProt P80192)

| SMILES | test | setting | endpoint | result |
| --- | --- | --- | --- | --- |
| Cc1ccc(Nc2nccc(N(C)c3ccc4c(C)n(C)nc4c3)n2)cc1S(N)(=O)=O | enzyme activity, inhibitor | 10 µM | inhibition | 92% |
| O=C(Nc1cccc(Nc2ncc(Br)c(NCCc3cnc[nH]3)n2)c1)N1CCCC1 | enzyme activity, inhibitor, radiometric | 1 µM | remaining activity | 5% |
| O=C(Nc1cnn(-c2csc(C(=O)NC3COC3)c2)c1)Nc1ccccc1Cl | enzyme activity, inhibitor | 5 µM | remaining activity | 95.1% |
| c1cc(CN2CCOCC2)cc(Nc2nccc(NCCc3cnc[nH]3)n2)c1 | enzyme activity, inhibitor, radiometric | 1 µM | remaining activity | 73% |
| CCCOc1ccc([C@@H]2[C@@H](C(=O)O)[C@H](c3ccc4c(c3)OCO4)CN2CC(=O)Nc2c(CC)cccc2CC)cc1 | cell-free assay, competition with immobilised ligand | 1 µM | remaining binding | 93% |
| COc1cccc2c(NCc3ccccc3)nc(-n3c(N)nc4ccccc43)nc12 | target engagement in cells, inhibitor, chemoproteomics | 20 mM | inhibition | 11.3% |
| Cc1nn(CC(F)(F)F)cc1Nc1nccc(NCCc2cnc[nH]2)n1 | enzyme activity, inhibitor, radiometric | 1 µM | remaining activity | 77% |
| CO[C@H]1CC[C@H](CNc2ccc(S(=O)(=O)NC(=O)c3ccc(N4CCN(CC5=C(c6ccc(Cl)cc6)CC(C)(C)CC5)CC4)cc3Oc3cnc4[nH]ccc4c3)cc2[N+](=O)[O-])CC1 | cell-free assay, competition with immobilised ligand | 1 µM | remaining binding | 84% |
| N#CCCc1ccc2c(c1)-c1[nH]c3ccc([N+](=O)[O-])cc3c1CC(=O)N2 | cell-free assay | 0.5 µM | remaining signal | 18.2% |
| COc1cc(/C=C/C(=O)CC(=O)/C=C/c2ccc(O)c(OC)c2)ccc1O | enzyme activity, inhibitor | 1 µM | activity vs control | 14% |
| c1cc(CN2CCOCC2)cc(Nc2ncc(C3CC3)c(NCCc3c[nH]cn3)n2)c1 | enzyme activity, inhibitor, radiometric | 1 µM | remaining activity | 7% |
| COc1cc2c(Nc3ccc(Br)cc3F)ncnc2cc1OCC1CCN(C)CC1 | cell-free assay | 0.5 µM | remaining signal | 96.1% |
| C=CC(=O)Nc1cc(Nc2nccc(Nc3cc(Cl)c(F)cc3C(C)(C)O)n2)c(OC)cc1N1CC[C@@H](N(C)C)C1 | enzyme activity, inhibitor | 1 µM | inhibition | 33% |
| O=C(O)c1cc(-c2ccc(C3CCNCC3)cc2)c2ccc(-c3ccc(C(F)(F)F)cc3)cc2c1 | cell-free assay, competition with immobilised ligand | 1 µM | remaining binding | 100% |
| C#Cc1cccc(Nc2ncnc3cc(OCCOC)c(OCCOC)cc23)c1 | cell-free assay | 0.5 µM | remaining signal | 111% |
| COc1cccc(CNC(=O)c2nc3scc(COCc4ccc(C(=O)O)cc4)c3c(=O)[nH]2)c1 | cell-free assay, competition with immobilised ligand | 1 µM | remaining binding | 100% |
| CC(C)c1ccc(NC(=O)c2cccs2)c(-c2nc3ccccc3[nH]c2=O)c1 | enzyme activity, inhibitor | 1 µM | activity vs control | 92% |
| Cc1nc(N2CC[C@@H](O)C2)ncc1-c1cc(C(F)(F)F)cc2[nH]ncc12 | binding, competition with immobilised ligand | 1 µM | remaining binding | 100% |
| Cc1nn(CC(F)(F)F)cc1Nc1ncc(C2CC2)c(NCCCNC(=O)C2CCC2)n1 | enzyme activity, inhibitor, radiometric | 1 µM | remaining activity | 78% |
| Nc1ncnc2occ(-c3ccc(NC(=O)Nc4cc(C(F)(F)F)ccc4F)cc3)c12 | cell-free assay, inhibitor | 20 µM | remaining signal | 2% |
| c1ccc(N2CCN(Cc3nc4ccccc4[nH]3)CC2)nc1 | binding, competition with immobilised ligand | 1 µM | remaining binding | 100% |
| CNC(=O)c1cc(Oc2ccc(NC(=O)Nc3ccc(Cl)c(C(F)(F)F)c3)cc2)ccn1 | enzyme activity, inhibitor | 10 µM | inhibition | 23% |
| Brc1cnc(Nc2cccc(CN3CCOCC3)c2)nc1NCCc1c[nH]cn1 | enzyme activity, inhibitor, radiometric | 1 µM | remaining activity | -1% |
| C[C@H](c1ccnc(Nc2nc3ccc(-c4cc(N(C)C)ncn4)cc3[nH]2)c1)N1CCN(C(=O)CC(F)(F)F)CC1 | cell-free assay, competition with immobilised ligand | 0.1 µM | remaining binding | 100% |
| CCCS(=O)(=O)Nc1ccc(F)c(C(=O)c2c[nH]c3ncc(-c4ccc(Cl)cc4)cc23)c1F | enzyme activity, inhibitor | 1 µM | inhibition | < 10% |
| CCCCNc1ncc2c(-c3ccc(F)cc3)nn(C[C@H]3CC[C@H](N)CC3)c2n1 | target engagement in cells, inhibitor, chemoproteomics | 20 mM | inhibition | 54.9% |
| NS(=O)(=O)c1ccc(CNc2nc(Nc3cccc(CN4CCOCC4)c3)ncc2C2CC2)cc1 | enzyme activity, inhibitor, radiometric | 1 µM | remaining activity | 72% |
| Cc1c(C(=O)O)cc(-c2ccc(C3CCNCC3)cc2)c2ccc(-c3ccc(C(F)(F)F)cc3)cc12 | binding, competition with immobilised ligand | 1 µM | remaining binding | 92% |
| Cc1nn(CC(F)(F)F)cc1Nc1ncc(Br)c(NCc2ccc(S(N)(=O)=O)cc2)n1 | enzyme activity, inhibitor, radiometric | 1 µM | remaining activity | 80% |
| COc1cc2ncnc(Nc3ccc(Oc4ccccc4)cc3C)c2cc1OC | enzyme activity, inhibitor | 1 µM | inhibition | 9% |
